Data on 15 compounds can be found in PubChem BioAssay.

A short description of assay [1]: inhibitors of TNFa-induced NFkB p65 translocation, primary screen, imaging, HUVEC, MLSMR starter and 10KST1 sets (AID 438;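 active means inhibition above 20% together with a positive visual image hit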;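 further: compound added about 3h40 before a 20 min TNFalpha stimulation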;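 on inhibition: signal is the nuclear over cytoplasmic p65 intensity ratio per well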). The following applies: HUVEC TNFa-induced p65 nuclear translocation; cell count: measured here: nuclei count (cytotoxicity indicator), at 2.08 µM; inhibition: at 2 µM, stronger effect = higher value, 0% TNFa-plus-vehicle, 100% no-TNFa wells.
Assay [2] in a line: inhibitors of mutant huntingtin aggregation, primary screen, imaging, exon1htt(103Q)mCFP cells, high-content imaging (AID 483;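 active means visual image review flags a hit and inhibition of aggregation exceeds 20%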;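 further: compound exposure lasted 3 days before fixation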;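 on nuclei count: percent of the per-plate median nuclei count of sample wells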). Particulars: exon1htt(103Q)mCFP cell line, aggregate imaging, at 2 µM; inhibition of aggregation: stronger effect = higher value; nuclei count: measured here: cell count, toxicity.
Assay [3] in a line: inhibitors of E-selectin induction by TNFa, primary screen, imaging, HUVEC, immunofluorescence, MLSMR starter and 10KST1 sets (AID 487).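 On inhibition: signal is fraction of cell area covered by stained E-selectin grains.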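 On nuclei count: 100% = median nuclei count of all wells on the same plate.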 Particulars: HUVEC TNFalpha-induced E-selectin immunofluorescence imaging, at 2 µM; inhibition: stronger effect = higher value; nuclei count: measured here: cell number, toxicity.
Assay [4] has as its target Voltage-gated potassium channel subunit beta-2 (Rattus norvegicus) (UniProt P62483). In words: KvBeta enzyme negative modulators, primary screen, biochemical, NADPH fluorescence (AID 622;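 active means fluorescence slope higher than the sample average by over 3 SD, cut at about -0.22 in these data, passing the limit was not always enough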;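 further: slope of raw intensity against log time taken from 70 to 1610 s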). Particulars: recombinant KvBeta, 4-cyanobenzaldehyde reduction, at 10 µM, stronger effect = higher value.
Assay [5] has the same target. The assay is described as follows: KvBeta positive modulators, primary screen, biochemical, NADPH fluorescence (AID 623;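 active means NADPH fluorescence slope more negative than the mean of all samples by about 3 SD, 99.7% confidence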;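 further: fluorescence intensity change per second fitted from 20 to 320 s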). Particulars: Recombinant KvBeta, NADPH fluorescence decrease slope, 10 min; at 10 µM; stronger effect = lower value.
Assay [6] has as its target Muscarinic acetylcholine receptor M4 (Homo sapiens) (UniProt P08173). In words: compounds altering M4/GIRK thallium flux, either direction, primary screen, M4 allosteric agonist project, cell-based, HEK293 M4/GIRK, BTC-AM (AID 625;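 active means fluorescence slope after compound addition differing from the mean of all tested samples at 99.7% confidence, mostly higher but some lower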;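 further: thallium influx through GIRK channels coupled to M4 in HEK293 cells with BTC-AM dye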). Particulars: at 10 µM, actives lie on both sides. The procedure, abridged:
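System: HEK293 cells with M4 receptor and GIRK channels | Incubation: Cells overnight at 37 °C, BTC-AM loading 1 h, reads 2 min total | Technique: Kinetic BTC-AM fluorescence sampled at 1 Hz, 10 s pre-addition baseline | Measure: Post-addition slope, 15–24 s, of baseline-normalized fluorescence | Control set: Carbachol positive, DMSO negative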

Assay [7] in a line: inhibitors of Sendai virus-induced IRF3 signaling, primary screen, TLR/RLR signaling modifier project, cell-based, Sendai virus stimulus, luciferase, 10K MLSCN set (AID 602276;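 active means inhibition at or above 50% at 10 µM; inactive means inhibition below 50%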;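 further: firefly luciferase from ISG56 promoter only with Renilla not read in this screen; 0% = Sendai virus plus DMSO and 100% = medium plus DMSO without virus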). Particulars: HEK293 RL24 IRF3 luciferase reporter, at 10 µM, stronger effect = higher value. A general note: A reporter such as luciferase makes a cellular process visible.
Assay [8] can be described thus: inhibitors of poly I:C-induced TLR3 signaling, primary screen, cell-based, poly I:C stimulus, luciferase, 10K MLSCN set (AID 602277;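 active means inhibition of the reporter signal at or above 50%; inactive means inhibition below 50%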). The following applies: HEK293-TLR3 RL24 IRF3 luciferase reporter, at 10 µM, stronger effect = higher value.

Each structure is given as a SMILES string. Calls of active or inactive are those of the source.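 How the source made its calls, unless noted: active means visually confirmed hit in the image check and inhibition above 20%; inconclusive means visually confirmed hit but inhibition not above 20%; inactive means no visual hit in the image check.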

Chain of Voltage-gated potassium channel subunit beta-2 (Rattus norvegicus) (P62483 whole entry, looked up): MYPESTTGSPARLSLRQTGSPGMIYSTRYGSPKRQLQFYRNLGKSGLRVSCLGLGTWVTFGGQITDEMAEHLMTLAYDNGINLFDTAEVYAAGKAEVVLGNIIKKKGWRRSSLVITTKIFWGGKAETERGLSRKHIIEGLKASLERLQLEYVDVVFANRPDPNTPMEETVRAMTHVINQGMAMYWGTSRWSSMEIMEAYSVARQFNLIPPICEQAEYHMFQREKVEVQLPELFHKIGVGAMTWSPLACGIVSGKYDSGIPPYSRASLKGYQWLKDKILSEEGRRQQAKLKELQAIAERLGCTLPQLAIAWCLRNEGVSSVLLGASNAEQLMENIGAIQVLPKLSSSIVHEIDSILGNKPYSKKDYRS
Chain of Muscarinic acetylcholine receptor M4 (Homo sapiens) (P08173 whole entry, looked up): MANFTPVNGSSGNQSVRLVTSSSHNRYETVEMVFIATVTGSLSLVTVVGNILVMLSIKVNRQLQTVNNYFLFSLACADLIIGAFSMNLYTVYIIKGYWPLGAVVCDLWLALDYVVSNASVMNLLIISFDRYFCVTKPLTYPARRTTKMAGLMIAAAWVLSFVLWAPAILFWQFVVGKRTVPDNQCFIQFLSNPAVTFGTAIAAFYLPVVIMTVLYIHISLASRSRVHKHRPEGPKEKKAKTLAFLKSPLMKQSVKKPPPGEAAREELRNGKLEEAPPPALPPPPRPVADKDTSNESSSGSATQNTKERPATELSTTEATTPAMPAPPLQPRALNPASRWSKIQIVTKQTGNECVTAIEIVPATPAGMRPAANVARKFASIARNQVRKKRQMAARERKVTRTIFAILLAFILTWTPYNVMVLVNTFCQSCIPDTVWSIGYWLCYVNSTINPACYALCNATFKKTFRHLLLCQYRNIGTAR

As for `CNC(=O)c1ccccc1NC(=O)c1c(O)c2c([nH]c1=O)CCCC2`, the cell count in assay [1] is 433. The inhibition is 16.6% (inactive) in assay [1], -19.5% (inactive) in assay [3], 4.16% (inactive) in assay [7] and 16.9% (inactive) in assay [8]. Moreover, the inhibition of aggregation in assay [2] is -9.3% (inactive). For the same compound, the nuclei count in assay [2] amounted to 98.8%; in assay [3] it was 108%. Besides, the fluorescence slope in assay [4] is -0.47 (inactive); in assay [6], 0.00682 (inactive). In addition, in assay [5], the NADPH fluorescence slope was -5.8e-05 (inactive).
Consider `O=C1CS/C(=N\C(=O)N2c3ccccc3Sc3ccccc32)N1`, for which the cell count in assay [1] came out at 373. In addition, the inhibition in assay [1] is 8% (inactive); in assay [3], -22.3% (inactive); in assay [7], 12% (inactive); in assay [8] it was 27.5% (inactive). The inhibition of aggregation in assay [2] is 28.4% (inactive). In addition, the results for the nuclei count in assay [2] and in assay [3] were 87.6% and 128%, respectively. Besides, the fluorescence slope in assay [4] was -0.523 (inactive); in assay [6] it was 0.00677 (inactive). The NADPH fluorescence slope in assay [5] is -5.6e-05 (inactive).
Turning to `CCOC(=O)CSc1nc2ccccc2c(=O)n1CCN1CCOCC1`, in assay [1], the cell count came to 513. Also, the inhibition in assay [1] was -3.4% (inactive); in assay [3] it was 4.2% (inactive); in assay [7] it was -2.06% (inactive); in assay [8] it was 17.7% (inactive). In addition, in assay [2], the inhibition of aggregation is -7.1% (inactive). Also, the nuclei count in assay [2] was 96.3%; in assay [3] it was 109%. In addition, the fluorescence slope in assay [4] is -0.474 (inactive); in assay [6] it was 0.00551 (inactive). Besides, the NADPH fluorescence slope in assay [5] is -1.3e-06 (inactive).
For the compound `CCn1c(=N)n(CC(O)COc2cccc(C)c2)c2ccccc21` (stereo not given), the cell count in assay [1] came to 289. Also, the inhibition in assay [1] is -4.7% (inactive); in assay [3], -9.5% (inactive); in assay [7] it was -0.649% (inactive); in assay [8] it was -11.2% (inactive). Moreover, the inhibition of aggregation in assay [2] is -15.2% (inactive). Also, the nuclei count in assay [2] turned out to be 94.9%; in assay [3], 112%. For the same compound, the fluorescence slope in assay [4] is -0.517 (inactive); in assay [6], 0.00395 (inactive). The NADPH fluorescence slope in assay [5] is 4.3e-05 (inactive).
For `Cc1cc(-c2ccccc2)nc2cc(C(N)=O)nn12`, the cell count in assay [1] is 331. Moreover, the inhibition in assay [1] is -5.5% (inactive); in assay [3], -129% (inactive); in assay [7], 15.9% (inactive); in assay [8], 13.7% (inactive). Moreover, the inhibition of aggregation in assay [2] is 14.7% (inactive). In addition, the nuclei count was 86.6% in assay [2] and 116% in assay [3]. The fluorescence slope in assay [4] is -0.424 (inactive); in assay [6], 0.0052 (inactive). Besides, the NADPH fluorescence slope in assay [5] is -2.5e-05 (inactive).
`COc1ccccc1N1CCN(C(=O)c2ccc(CS(=O)(=O)c3ccccc3OC)o2)CC1`: the cell count in assay [1] came out at 550. In addition, the inhibition in assay [1] is -12.7% (inactive); in assay [3], -68.7% (inactive); in assay [7] it was 6.55% (inactive); in assay [8], 15.7% (inactive). Further, the inhibition of aggregation in assay [2] is -6.3% (inactive). Further, the nuclei count worked out at 110% in assay [2] and 113% in assay [3]. Also, the fluorescence slope is -0.478 (inactive) in assay [4] and 0.00677 (inactive) in assay [6]. In assay [5], the NADPH fluorescence slope was 3.4e-05 (inactive).
With `CS(=O)(=O)Nc1ccc(S(=O)(=O)Nc2nccs2)cc1`, the cell count in assay [1] turned out to be 418. Besides, the inhibition in assay [1] was 5.4% (inactive); in assay [3] it was -42.5% (inactive); in assay [7] it was 9.08% (inactive); in assay [8], 14.5% (inactive). Also, in assay [2], the inhibition of aggregation was -6.9% (inactive). For the same compound, the nuclei count in assay [2] turned out to be 112%; in assay [3], 87.9%. Also, the values for the fluorescence slope in assay [4] and in assay [6] were -0.399 (inactive) and 0.00758 (inactive), respectively. In addition, the NADPH fluorescence slope in assay [5] is 7.8e-05 (inactive).
For `COc1ccc(CCNC(=O)c2nc3ncccn3n2)cc1OC`, the cell count in assay [1] came to 643. Besides, the inhibition in assay [1] is -2.3% (inactive); in assay [3] it was -12.1% (inactive); in assay [7], 18.2% (inactive); in assay [8], 18.1% (inactive). The inhibition of aggregation in assay [2] was 13.7% (inactive). Also, the values for the nuclei count in assay [2] and in assay [3] were 82.2% and 100%, respectively. Besides, the fluorescence slope in assay [4] was -0.447 (inactive); in assay [6], 0.00528 (inactive). In addition, the NADPH fluorescence slope in assay [5] is -4.3e-05 (inactive).
Regarding `Cn1c(C(=O)NCC2CCCO2)cc2c(=O)[nH]c3ccccc3c21` (stereo not given), in assay [1], the cell count is 334. Besides, the inhibition in assay [1] is 11.8% (inactive); in assay [3], 47.5% (inactive); in assay [7] it was -11.9% (inactive); in assay [8], -5.12% (inactive). Besides, the inhibition of aggregation in assay [2] is -27.1% (inactive). The nuclei count in assay [2] came out at 114%; in assay [3], 76.8%. Besides, the fluorescence slope is -0.355 (inactive) in assay [4] and 0.00794 (inactive) in assay [6]. For the same compound, the NADPH fluorescence slope in assay [5] is -5.9e-05 (inactive).
For the compound `CC(=O)c1c(C)nc(C)nc1NC(=O)Cc1ccccc1`, in assay [1], the cell count came to 234. The inhibition in assay [1] is -4.4% (inactive); in assay [3] it was 2.9% (inactive); in assay [7] it was 12.7% (inactive); in assay [8], 20.5% (inactive). For the same compound, the inhibition of aggregation in assay [2] is 37.5% (inactive). Besides, the nuclei count came out at 79.9% in assay [2] and 84.4% in assay [3]. For the same compound, the fluorescence slope in assay [4] is -0.566 (inactive); in assay [6], 0.00735 (inactive). The NADPH fluorescence slope in assay [5] was -4.2e-05 (inactive).
Consider `Cc1nnc2ccc(N3CCC4(CC3)OCCO4)nn12`, for which the cell count in assay [1] was found to be 538. The inhibition in assay [1] is -21% (inactive); in assay [3], -83% (inactive); in assay [7] it was 12.5% (inactive); in assay [8] it was 8.72% (inactive). Besides, in assay [2], the inhibition of aggregation is 9.6% (inactive). For the same compound, the nuclei count in assay [2] was 112%; in assay [3], 117%. Also, the results for the fluorescence slope in assay [4] and in assay [6] were -0.322 (inactive) and 0.00635 (inactive), respectively. Further, the NADPH fluorescence slope in assay [5] was -3.3e-05 (inactive).
`CC(C)CCn1c(SCC#N)nc2c(sc3ccccc32)c1=O`: in assay [1], the cell count was 718. The inhibition was -3.6% (inactive) in assay [1], -60.1% (inactive) in assay [3], 6.8% (inactive) in assay [7] and 14.8% (inactive) in assay [8]. Also, the inhibition of aggregation in assay [2] is 0.6% (inactive). Further, the values for the nuclei count in assay [2] and in assay [3] were 117% and 119%, respectively. Besides, the fluorescence slope was -0.485 (inactive) in assay [4] and 0.00662 (inactive) in assay [6]. Also, in assay [5], the NADPH fluorescence slope is -2.4e-05 (inactive).
Consider `CN(C)C(=O)C12CCC(C)(c3nc4ccccc4nc31)C2(C)C` (stereo not given), for which the cell count in assay [1] came to 504. For the same compound, the inhibition in assay [1] is -6.5% (inactive); in assay [3], -59.3% (inactive); in assay [7] it was -7.12% (inactive); in assay [8], -15.4% (inactive). The inhibition of aggregation in assay [2] was -24% (inactive). Besides, the nuclei count turned out to be 97% in assay [2] and 112% in assay [3]. Moreover, the results for the fluorescence slope in assay [4] and in assay [6] were -0.492 (inactive) and 0.00404 (inactive), respectively. For the same compound, the NADPH fluorescence slope in assay [5] is -2e-05 (inactive).
With `O=C(NCc1ccco1)Nc1ccc2nsnc2c1`, the cell count in assay [1] came to 683. The inhibition in assay [1] was -6.1% (inactive); in assay [3] it was -138% (inactive); in assay [7], -31.4% (inactive); in assay [8], -83.7% (inactive). Also, the inhibition of aggregation in assay [2] was -22.1% (inactive). The values for the nuclei count in assay [2] and in assay [3] were 113% and 119%, respectively. In addition, the fluorescence slope in assay [4] was -0.445 (inactive); in assay [6], 0.00612 (inactive). In addition, the NADPH fluorescence slope in assay [5] was -2.6e-05 (inactive).
On to `COc1cccc(CN(C)CC(=O)NC(=O)NCc2ccco2)c1`, for which the cell count in assay [1] was determined as 608. The inhibition in assay [1] was 2.7% (inactive); in assay [3], -58.6% (inactive); in assay [7] it was -13.4% (inactive); in assay [8] it was -18.8% (inactive). The inhibition of aggregation in assay [2] was -3.5% (inactive). In addition, the nuclei count in assay [2] came to 101%; in assay [3] it was 180%. Further, the fluorescence slope in assay [4] was -0.49 (inactive); in assay [6] it was 0.00617 (inactive). Moreover, the NADPH fluorescence slope in assay [5] was 2.9e-05 (inactive).

The term inhibition denotes the relative decrease from the control value, in per cent.
